Source: PubChem BioAssay (several laboratories)
SENP8 block-1: blocks the human protease SENP8; inhibition, % at 10 µM; purified SENP8, Z-RLRGG-aminoluciferin cleavage, luminescence; hit rate 1.2% among 330,000; AID 2540; Q96LD8; in the data active = inhibition above about 50%
SENP7 inh: SENP7 protease inhibition. Q9BQF6. recombinant SENP7, Z-RLRGG-aminoluciferin luminescence, 40 min. inhibition, % at 5 µM. hit rate 1.5% among 330,000. AID 434973;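 active = inhibition above about 50% at the single test dose, limit read from the data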;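 note: plate controls were DMSO with enzyme for no effect and no enzyme buffer wells for full effect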
HSP90 refold inh: HSP90 refolding inhibition in rabbit reticulocyte lysate; inhibition, % at 5.6 µM; hit rate 0.91% among 290,000; luciferase refolding luminescence, 3 h; AID 1789;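 active = inhibition above the screen-wide mean plus 3 SD, computed separately per campaign, cut at about 16% in these data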;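 note: 0% = DMSO wells and 100% = 60 µM geldanamycin wells; inhibitors lower the luminescence because luciferase stays unfolded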
SENP1 FRET inh: blocks the human SENP1 SUMO protease catalytic domain; recombinant SENP1 catalytic domain, CyPet-SUMO1-YPet FRET cleavage; Q9P0U3; hit rate 0.21% among 360,000; inhibition, % at 10 µM;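 active = inhibition at least 30% at 10 µM, raw YFP signal under a set limit, fluorescence ratio 0.5 to 1.5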;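 note: 0% = enzyme with DMSO and 100% = no enzyme wells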
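Test system: hSENP1 catalytic domain, recombinant; Amount: 20 pM final SENP1 enzyme; Medium: Tris pH 8 buffer plus EDTA, NaCl, BME, BSA, NP40, catalase; Schedule: 50 min enzyme reaction, room temperature, light-protected; Technique: FRET fluorescence in CFP and YFP emission channels; Controls: no-enzyme wells low, DMSO-plus-enzyme wells high control.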
SENP8 block-2: SENP8 (human) protease inhibition | hit rate 0.64% among 360,000 | Q96LD8 | AID 602440 | recombinant SENP8, Nedd8 substrate fluorescence | inhibition, % at 20 µM; in the data active = inhibition mostly above about 40%, no sharp cut-off; inactive = mostly below about 27%
SENP6 block: inhibitors of human SENP6 protease | Recombinant SENP6 catalytic domain, aminoluciferin luminescence | inhibition, % at 10 µM | hit rate 1.8% among 330,000;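 active = inhibition above about 50% at the single tested dose, limit read from the data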;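 note: plate controls were DMSO wells with enzyme for no effect and DMSO wells lacking enzyme for full effect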
Target sequence (Q9GZR1 628-1112 limits assumed): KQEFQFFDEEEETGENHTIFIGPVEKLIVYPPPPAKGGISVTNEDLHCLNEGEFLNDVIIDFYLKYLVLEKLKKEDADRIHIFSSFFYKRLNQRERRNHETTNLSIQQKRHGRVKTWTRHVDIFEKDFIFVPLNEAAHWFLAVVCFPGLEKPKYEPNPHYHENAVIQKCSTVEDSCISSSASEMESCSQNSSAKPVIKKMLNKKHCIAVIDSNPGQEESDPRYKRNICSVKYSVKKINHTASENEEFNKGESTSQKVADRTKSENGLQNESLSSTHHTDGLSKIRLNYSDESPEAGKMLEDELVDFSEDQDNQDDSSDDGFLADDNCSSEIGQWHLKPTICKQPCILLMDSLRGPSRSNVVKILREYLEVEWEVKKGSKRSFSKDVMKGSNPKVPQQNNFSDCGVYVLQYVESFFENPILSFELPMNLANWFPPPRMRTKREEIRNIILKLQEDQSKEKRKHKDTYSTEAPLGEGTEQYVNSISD
HSP90 confirm: HSP90 inhibition, confirmation assay. rabbit reticulocyte lysate, luciferase refolding luminescence, 3 h. shares compounds with HSP90 refold inh. AID 1846. hit rate 64% among 2,300. inhibition, % at 5.9 µM; in the data active = inhibition above about 18%;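 note: 0% = vehicle wells and 100% = reference inhibitor wells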
luciferase ctr: firefly luciferase inhibition, HSP90 counter-screen; purified native firefly luciferase, luminescence; shares compounds with HSP90 refold inh; hit rate 48% among 2,300; inhibition, % at 5.9 µM; AID 1847;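 active = inhibition above the mean inhibition of all tested sample wells plus 3 SD, cut at about 10% in these data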;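 note: 0% = DMSO with luciferase and 100% = wells lacking luciferase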
* = called active by the depositor; i = inactive; x = no result given. Rows were chosen to be rich in hits. Some 2.9% of all compounds tested hit in one or more screens of this group.

SMILES | SENP8 block-1 | SENP7 inh | HSP90 refold inh | SENP1 FRET inh | SENP8 block-2 | SENP6 block | HSP90 confirm | luciferase ctr
Cc1ccc(N2C(=O)N(CC(=O)Nc3ccc(C)cc3Cl)C(=O)C2C)cc1 (centres undefined) | 12.7 | 3.3 | x | 0.9 | 4.4 | 5.8 | x | x
CC(C)=C(C#N)c1nc2ccccc2s1 | -4.5 | 9.9 | 1.3 | -9.7 | 8.0 | -6.7 | x | x
O=C(/C=C/c1cccc(F)c1)Nc1nccs1 | 26.4 | 46.2 | -9.0 | -0.5 | -32.0 | 39.9 | x | x
Cc1ccc2c(COC(=O)c3ccc(NC(=O)CC#N)cc3)cc(=O)oc2c1C | -2.4 | -8.3 | 19.5* | -4.5 | 1.7 | 0.1 | 21.8* | -5.8
O=C(NCCN1CCOCC1)c1ccc2c(c1)N(Cc1cccc(F)c1)C(=O)c1ccccc1S2 | -3.8 | -2.6 | 20.3* | -2.6 | 13.8 | -19.5 | -3.7 | -7.9
CC(C)(C)c1ccc(Nc2n[nH]c3ccccc23)cc1 | x | x | x | -3.9 | -376.2 | x | x | x
COc1ccc(N2CSC3=C(C#N)C(c4cccc(OC)c4OC)CC(=O)N3C2)cc1 (centres undefined) | 12.1 | 10.4 | -1.6 | -33.6 | -15.6 | 4.5 | x | x
Nc1c(C(=O)c2ccc(Cl)cc2)sc2nsc(SCCN3CCOCC3)c12 | 0.1 | -2.1 | 1.7 | -38.4 | 37.7 | -11.1 | x | x
O=C(Cn1cc(C(=O)c2ccco2)c2ccccc21)NC1CC1 | -3.1 | 4.6 | 25.0* | 0.8 | -25.0 | 17.9 | -8.6 | -10.6
Cc1cccc([C@@H]2[C@@H]3C(=O)N(Cc4ccccc4)C(=O)[C@@H]3[C@]3(Cc4ccc(Cl)cc4)C(=O)N(c4ccc(Br)cc4)C(=O)N23)c1 | -5.8 | -10.2 | 26.6* | -2.1 | 19.2 | -18.5 | 12.5 | -7.1
O=C(Nc1ccccc1C(F)(F)F)c1cc(-c2ccccc2O)on1 | 2.4 | 1.8 | 20.7* | 0.5 | 6.3 | -6.5 | 1.6 | -8.8
CC(=O)/C(=C\N(C)C)Sc1ccc(C)cc1 | -0.7 | -2.8 | 32.7* | 0.8 | 15.1 | -6.9 | 3.9 | -0.2
Nc1ccn([C@@H]2O[C@H](CNCc3cnc(N4CCOCC4)s3)[C@@H](O)[C@H]2O)c(=O)n1 | x | x | x | -2.5 | 6.9 | x | x | x
C=CCn1c(C)cc(C(=O)COc2ncnc3sccc23)c1C | -2.8 | 8.7 | 17.7* | -51.0 | -24.1 | -10.2 | 45.3* | 33.5*
Cc1ccc(-c2cc(C(=O)N/N=C/c3ccco3)[nH]n2)cc1 | -5.6 | 6.3 | 22.1* | -1.3 | 9.9 | -28.0 | 18.6* | 24.5*
CN(C)c1ccc(/C=C(\Cl)c2nc3ccccc3s2)cc1 | x | x | 49.1* | -24.1 | -71.7 | x | 71.1* | 71.5*
Cc1cc(C(=O)CSc2ncccn2)c(C)n1Cc1ccco1 | -3.6 | -2.5 | 17.4* | -0.2 | 0.5 | -3.1 | 46.4* | 37.3*
FC(F)(F)c1ccccc1NC(=S)Nc1cccc2cnccc12 | x | x | 1.4 | -7.2 | -119.3 | x | x | x
Cc1ccc(S(=O)(=O)Nc2ccccc2N=Cc2ccc([N+](=O)[O-])cc2[N+](=O)[O-])cc1 | x | x | x | 3.1 | 29.0 | x | x | x
Cc1ccc(C(=O)c2c3ccc(C(F)(F)F)cc3[n+]([O-])n2CCC(N)=O)cc1 | -1.1 | -2.2 | -2.8 | 5.2 | -1.5 | 8.8 | x | x
COc1ccc(C(C(=O)NC(C)(C)C)N(C(=O)CCC(=O)Nc2cc(C)on2)c2ccc(C)c(C)c2)cc1 (centres undefined) | 3.5 | 1.4 | 4.2 | 3.2 | 9.0 | 6.6 | x | x
Cc1csc(NC(=O)c2cnc3ccccc3n2)n1 | 1.8 | 12.3 | 43.4* | 3.1 | 4.2 | 20.4 | 53.0* | 39.7*
O=C1NC(=O)C2(CCCC2c2ccccc2)N1 (centres undefined) | x | x | x | 1.2 | 4.8 | x | x | x
COc1ccccc1NC(=O)Cn1c2ccccc2c2nc3n(c(=O)c21)CCS3 | -12.8 | -7.6 | -0.3 | 1.7 | -158.8 | 12.8 | x | x
Cc1cccc(NC(=O)CSc2nnc(Cn3nnc(-c4ccccc4)n3)n2-c2ccccc2)c1 | 0.2 | -2.5 | 21.1* | 4.4 | 1.5 | -3.0 | 5.1 | -9.6
Cc1c(/C(O)=C2/C(=O)C(=O)N(CCN3CCOCC3)C2c2ccccn2)cnn1-c1ccccc1 (centres undefined) | -8.6 | -2.3 | 75.8* | -69.2 | -11.2 | 1.9 | 22.3* | 36.4*
